PLK1 kinase inh: blocks human PLK1 kinase activity; AID 619; inhibition, % at 10 µM; recombinant PLK1 kinase, TR-FRET peptide phosphorylation; P53350; 97,000 compounds, 0.53% hits;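 active = inhibition of 50% or more in the single-concentration screen; inactive = inhibition below 50%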;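 note: 0% = DMSO max control and 100% = H-89 dihydrochloride min control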
EphB4 ephrin blk: blocks human EphB4 binding to ephrin-B2; EphB4 LBD / TNYL-RAW-Alexa532 peptide, fluorescence polarization; P54760; inhibition, % at 7 µM; 97,000 compounds, 0.15% hits;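 active = inhibition above the screen-wide mean inhibition plus 3 SD, cut at about 15% in these data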;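 note: 0% = DMSO wells and 100% = excess unlabeled TNYL-RAW peptide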
hDAT+cocaine: human DAT dopamine uptake with cocaine, either direction. B-score at 10 µM. 110,000 compounds, 1.3% hits. AID 449768. LLC-PK1 hDAT cells, [14C]-dopamine uptake with cocaine IC80; actives deviate in either direction. Q01959;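 active = Z score or B-score, a plate-position-corrected score, falls beyond the plate's 99.7% confidence bounds, in either direction; inactive = both scores lie inside the 99.7% bounds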;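 note: scored against the spread of the other compound wells on the same plate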
FAK inh: inhibitors of human focal adhesion kinase; biochemical FAK kinase activity assay; inhibition, %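 (tested at 7 µM)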; 97,000 compounds, 0.84% hits; AID 727; in the data active = inhibition above about 19%;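 note: 0% = DMSO and 100% = reference compound high control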
Rev-RRE block: HIV Rev-RRE protein-RNA interaction inhibition; P05866; Rev peptide-RRE RNA binding, FRET; inhibition, % at 8 µM; 97,000 compounds, 0.79% hits; AID 704;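 active = inhibition above the screen-wide mean plus 3 SD, cut at about 35% in these data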;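 note: 0% = median DMSO wells and 100% = median Neomycin B control wells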
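Test system: labelled RRE RNA duplex and labelled Rev peptide. Times: 5 min compound–RNA preincubation, then 15 min with peptide, 25 °C. Doses: single-dose 8 µM. Measured by: FRET, excitation 480 nm, emission 540 nm donor and 671 nm acceptor. Measure: % inhibition of FRET ratio versus controls.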
PLK1 PBD inh: blocks phosphopeptide binding to human Plk1 polo box domain; P53350; Plk1 PBD phosphopeptide binding, fluorescence polarization; inhibition, %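 (tested at about 20 µM)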; 97,000 compounds, 0.13% hits; in the data active = inhibition above about 34%, passing the limit was not always enough
* hit, by the source's call; . = no result given; ! = not active in a repeat; [ ] = another dose, or the depositor's remark. In the library only some 3.2% were active in any assay of this set; here they are far more common.

SMILES | PLK1 kinase inh | EphB4 ephrin blk | hDAT+cocaine | FAK inh | Rev-RRE block | PLK1 PBD inh
COc1ccc(/C=N/Nc2ccc([N+](=O)[O-])cc2)cc1Cn1cc([N+](=O)[O-])cn1 | -11.1 | -4.3 | -0.161 | -2.7 | 54.0* | 11.9
CCOC(=O)NC(Nc1nc2ccccc2s1)(C(=O)OCC)C(F)(F)F (stereo unspecified) | -6.0 | 6.5 | 0.285 | 4.0 | 11.4 | 22.8
CC(=O)c1ccc(NC2=C(N3CCOCC3)C(=O)c3ccccc3C2=O)cc1 | -9.3 | -2.8 | 1.92 | 11.2 | 4.0 | 21.3
CC(C)(C)C(=O)NCCCc1nc2ccccc2n1CCCOc1ccc(Cl)cc1 | -10.0 | -1.2 | 3.41* | -0.2 | 6.2 | -13.8
CCOC(=O)c1ccc(NC(=O)Nc2ccc(OC)c(OC)c2)cc1 | 50.9* | -3.2 | 0.409 | 1.1 | 4.2 | -6.3
C=CCn1c(C)c(C(C)=O)c(N2CCN(c3ccccc3)CC2)nc1=S | -4.0 | -4.7 | 0.485 | -3.7 | 82.3*[fluorescence artefact?] | -26.2
CC(=O)Nc1ccc(S(=O)(=O)c2ccc(N)cc2)cc1N | 9.4 | -5.5 | -0.213 | -7.3 | 3.4 | 6.1
CCC1CCCCN1CCCNC(=O)c1cn(CC(C)C)c(=O)c2cc(OC)c(OC)cc12 (stereo unspecified) | -13.4 | -1.1 | -7.21* | 0.1 | 0.4 | -37.1
Cc1ccc(C(=O)NCc2ccco2)cc1S(=O)(=O)Nc1cccc(C)c1C | -1.2 | -1.1 | 1.11 | 0.3 | 4.1 | -2.9
CC12C=CC3(O1)C(C(=O)N(c1ccccc1)C3C(=O)NC1CCCC1)C2C(N)=O (stereo unspecified) | -9.3 | -5.7 | -0.0542 | -0.9 | 1.3 | 8.6
CCn1c(SCC(=O)N2CCN(c3ccccc3F)CC2)nnc1-c1ccoc1C | 0.9 | -6.9 | 2.68* | -1.2 | 0.5 | 5.5
CCC(C)N=Cc1c(NCc2ccco2)nc2c(C)cccn2c1=O (stereo unspecified) | -6.0 | 3.2 | -0.0165 | 9.3 | 9.0 | 3.4
Nc1nncn1C(=O)c1c(Cl)cccc1Cl | 7.2 | -5.5 | -0.86 | -2.6 | 3.8 | -5.2
Cc1c(NC(=O)COC(=O)C(c2ccc(Cl)cc2)C(C)C)c(=O)n(-c2ccccc2)n1C (stereo unspecified) | -15.0 | 16.9* | -7.86* | -0.3 | 2.6 | -10.5
COC(=O)c1ccc2c(=O)n(CCCCCC(=O)N3CCN(c4ccccc4)CC3)c(=O)[nH]c2c1 | -8.1 | -4.5 | -8.31*! | -0.9 | -2.9 | -15.8
CCOC(=O)N1CCN(C(=O)Nc2ccc3nc(-c4ccccn4)c(-c4ccccn4)nc3c2)CC1 | . | . | 0.00255 | . | . | .
Cc1nc(NC(=O)c2ccccc2)sc1-c1csc(Nc2ccc(Cl)cc2Cl)n1 | -14.3 | 3.6 | 2.39* | 1.4 | 5.8 | 1.4
COCP(=O)(c1ccccc1)c1ccccc1 | -3.2 | -1.4 | 1.51* | 2.6 | 8.2 | -22.5
C[C@@H](c1ncncc1F)[C@](O)(Cn1cncn1)c1ccc(F)cc1F | . | . | -0.0909 | . | . | .
CCCOC(=O)Nc1nc2ccccc2o1 | -12.6 | 11.7 | -0.755 | 0.7 | 38.2* | -43.6
Cc1ccc(S(=O)(=O)Nc2ccc(O)c3ncccc23)cc1 | . | . | 1.73 | . | . | .
COC(=O)c1ccc2c(c1)C(C)(C)C(/C=C/c1ccc(O)cc1)=[N+]2C | -12.7 | -57.0 | -1.54 | 0.1 | 78.9*[fluorescence artefact?] | -4.5
Cn1c(SCC(=O)Nc2nc3ccccc3s2)nnc1-c1ccccc1 | -26.3 | 6.5 | . | 3.9 | 4.4 | -6.1
O=C(Nc1ccc2nc(-c3ccco3)c(-c3ccco3)nc2c1)NC1CC1 | 37.8 | -3.9 | -0.418 | 91.7* | -57.1 | -5.9
CCCCn1c(=NC(=O)c2cccnc2)c(C#N)cc2c(=O)n3cccc(C)c3nc21 | -19.5 | 0.4 | . | 2.0 | 48.9* | -3.4
SMILES | PLK1 kinase inh | EphB4 ephrin blk | hDAT+cocaine | FAK inh | Rev-RRE block | PLK1 PBD inh
NS(=O)(=O)c1ccc(CCNc2ncnc3c2c(-c2ccccc2)cn3-c2ccc(F)cc2)cc1 | -18.0 | 2.7 | 2.5 | 2.7 | 0.6 | 13.3
CCOc1ccc(CCNC(=O)c2cc3ccccn3n2)cc1OCC | -9.0 | 1.7 | -0.161 | -4.0 | 6.8 | -10.2
C=C(C(=O)O)C1CCC2(C)CCCC(C)(O)C2C1 (stereo unspecified) | . | . | -1.06 | . | . | .
O=c1[nH]c(=O)n(C2CCCCCC2)c(O)c1C=NCc1ccc(F)cc1 | -4.2 | 13.5 | 0.114 | 8.3 | 11.3 | 19.2
COc1ccc(CNC(=O)C(C#N)c2nc3ccccc3nc2N2CCCC2)cc1 (stereo unspecified) | -4.8 | 11.2 | 0.0642 | -0.1 | 35.9* | 16.1
O=S(=O)(NC1CCCCC1)c1ccc(S(=O)(=O)N2CCN3CCCC3C2)cc1 (stereo unspecified) | -10.1 | 6.7 | -0.564 | 1.8 | 4.5 | -16.1
O=C(NCc1ccc(OC(F)(F)F)cc1)c1cc(-c2ccccc2)nn1CC1CC(c2cccnc2)=NO1 (stereo unspecified) | . | . | -0.994 | . | . | .
Cc1sc2nc(SCC(=O)N(C)C)[nH]c(=O)c2c1C | 9.8 | 2.3 | 0.423 | -1.5 | 4.2 | 10.6
CCOC(=O)CSC1=NC(=O)/C(=C\c2ccc(Cl)cc2)S1 | -4.6 | 2.0 | -0.748 | 0.5 | 24.6 | -34.1
Cc1ccc(S(=O)(=O)N2CCOCC2)cc1NC(=O)COC(=O)CSc1ccc(Br)cc1C | -9.9 | -1.9 | -2.12 | -0.4 | -0.6 | 8.0
N#C/C(=N\O)c1nc(-c2ccccc2)cs1 | -9.9 | 6.3 | -5.23*! | -2.2 | 9.3 | -13.5
Cc1ccc(SCC2CNc3nc4ccccc4c(=O)n32)c(C)c1 (stereo unspecified) | -13.3 | 1.1 | 0.00791 | -6.0 | 8.1 | -16.2
Cc1ccc([N+](=O)[O-])cc1N/C=C1\CCc2ccccc2C1=O | -8.7 | 12.3 | -0.214 | 3.7 | 9.8 | -10.5
CCOC(=O)CSC1=C(C#N)C(c2sccc2C)C(C(C)=O)=C(C)N1 (stereo unspecified) | 1.6 | -4.1 | 0.756 | -2.7 | 6.5 | 15.4
CN(Cc1ccccc1)c1oc(COc2ccccc2F)nc1C#N | 69.2* | 4.3 | 0.517 | -1.4 | 18.6 | -13.0
Cc1ccc(C)c(C(=O)NCc2ccncc2)c1 | -7.3 | 0.5 | -1.23 | -2.1 | 7.4 | -7.8
CCOc1ccc(C(CCc2ccccc2)NC(=O)c2ccccc2F)cc1OCC (stereo unspecified) | -14.0 | 18.4* | -0.429 | -1.7 | 5.4 | -6.6
Cc1ccc2nc3sc(C(=O)N4CCCc5ccccc54)c(N)c3cc2c1 | -4.0 | -0.2 | -0.301 | 2.1 | 48.6* | -57.2
COc1cc(C(=O)Nc2nc3ccc4nc(C)sc4c3s2)cc(OC)c1OC | -16.7 | 1.6 | 0.782 | -2.2 | -3.5 | -11.6

Compound activity: PubChem, several laboratories
